Measured values reported in ChEMBL document CHEMBL4266007, “Synthesis and Biological Evaluation of an Indazole-Based Selective Protein Arginine Deiminase 4 (PAD4) Inhibitor” (ACS Med Chem Lett, 2018).
One block for each compound: values may come before it. Activity calls are given as the source filed them. No cut-off for these calls is given here.

How the values were obtained:
[1] = species on record: Homo sapiens; assay: Ratio of Kinact/Ki for PAD1 (unknown origin) to Kinact/Ki for PAD3 (unknown origin)
[2] = species on record: Homo sapiens; assay: Ratio of Kinact/Ki for PAD1 (unknown origin) to Kinact/Ki for PAD4 (unknown origin)
[3] = species on record: Homo sapiens; assay: Ratio of Kinact/Ki for PAD1 (unknown origin) to Kinact/Ki for PAD2 (unknown origin)
[4] = species on record: Homo sapiens; assay: Ratio of Kinact/Ki for PAD4 (unknown origin) to Kinact/Ki for PAD2 (unknown origin)
[5] = species on record: Homo sapiens; assay: Ratio of Kinact/Ki for PAD4 (unknown origin) to Kinact/Ki for PAD1 (unknown origin)
[6] = species on record: Homo sapiens; assay: Ratio of Kinact/Ki for PAD4 (unknown origin) to Kinact/Ki for PAD3 (unknown origin)
[7] = target: T1, Protein-arginine deiminase type-4 (Homo sapiens, UniProt Q9UM07); assay: Inhibition of PAD4 (unknown origin) preincubated for 15 mins followed by BAEE addition measured after 15 mins by spectrophotometric method
T1 sequence (Q9UM07 whole entry): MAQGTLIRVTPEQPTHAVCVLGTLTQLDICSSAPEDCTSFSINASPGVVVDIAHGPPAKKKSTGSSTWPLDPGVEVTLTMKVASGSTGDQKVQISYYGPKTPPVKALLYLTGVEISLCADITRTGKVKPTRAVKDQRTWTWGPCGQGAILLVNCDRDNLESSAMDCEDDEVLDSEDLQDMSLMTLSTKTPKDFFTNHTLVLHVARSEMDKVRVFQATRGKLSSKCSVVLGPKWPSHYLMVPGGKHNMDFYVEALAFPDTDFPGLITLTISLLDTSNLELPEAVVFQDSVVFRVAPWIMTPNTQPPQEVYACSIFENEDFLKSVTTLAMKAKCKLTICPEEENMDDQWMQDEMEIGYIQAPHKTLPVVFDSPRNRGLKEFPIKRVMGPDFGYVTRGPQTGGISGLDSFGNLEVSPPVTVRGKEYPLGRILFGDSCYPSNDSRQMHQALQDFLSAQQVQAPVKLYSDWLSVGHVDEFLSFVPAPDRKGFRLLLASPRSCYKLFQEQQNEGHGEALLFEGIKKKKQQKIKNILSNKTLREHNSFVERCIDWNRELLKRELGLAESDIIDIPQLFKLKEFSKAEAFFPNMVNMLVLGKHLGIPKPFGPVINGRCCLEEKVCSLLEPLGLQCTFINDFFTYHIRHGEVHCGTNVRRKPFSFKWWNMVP

[8] = species on record: Homo sapiens; assay: Ratio of Kinact/Ki for PAD2 (unknown origin) to Kinact/Ki for PAD4 (unknown origin)
[9] = species on record: Homo sapiens; assay: Ratio of Kinact/Ki for PAD2 (unknown origin) to Kinact/Ki for PAD3 (unknown origin)
[10] = species on record: Homo sapiens; assay: Ratio of Kinact/Ki for PAD2 (unknown origin) to Kinact/Ki for PAD1 (unknown origin)
[11] = species on record: Homo sapiens; assay: Ratio of Kinact/Ki for PAD3 (unknown origin) to Kinact/Ki for PAD1 (unknown origin)
[12] = species on record: Homo sapiens; assay: Ratio of Kinact/Ki for PAD3 (unknown origin) to Kinact/Ki for PAD4 (unknown origin)
[13] = species on record: Homo sapiens; assay: Ratio of Kinact/Ki for PAD3 (unknown origin) to Kinact/Ki for PAD2 (unknown origin)
[14] = target: T1, Protein-arginine deiminase type-4; assay: Inhibition of PAD4 in human HL60 cells assessed as reduction in A23187-induced citrullinated H4 level at 5 to 10 uM preincubated for 15 mins followed by A23187 addition measured after 15 mins by Western blot analysis; format: cell-based
Procedure, shortened: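 HL-60 cells differentiated into mature granulocytes, which express PAD4, then stimulated with a calcium ionophore to trigger histone H4 citrullination. Cell lysates were analysed by Western blot using an anti-citrulline histone H4 antibody.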

SMILES: N=C(CCl)NCCCc1nn(CC2CCCC2)c2cc(Cl)cc(Cl)c12
- Ratio [4]: 72
- Ratio [5]: 3300
- Ratio [6]: 7.5

SMILES: Cn1cc(CCCNC(=N)CCl)c2ccccc21
- IC50 [7]: 190 µM

SMILES: N=C(CCl)NCCCc1nn(CC2CCCC2)c2cccc(Cl)c12
- Ratio [6]: 1.3

SMILES: N=C(CCl)NCCCc1nn(CC2CCCC2)c2ccc(Cl)cc12
- Ratio [6]: 1.6

SMILES: N=C(CCl)NCCCC1NC(=O)N(Cc2ccc(-c3ccccc3Cl)cc2)C1=O (racemic)
- Ratio [11]: > 10
- Ratio [12]: > 10
- Ratio [13]: > 10

SMILES: N=C(CCl)NCCCc1nn(CC2CCCC2)c2cc(Cl)ccc12
- Ratio [6]: 2

SMILES: N=C(CCl)NCCCc1nn(CC2CCCC2)c2cc(Cl)c(Cl)c(Cl)c12
- Ratio [4]: 58
- Ratio [5]: 2700
- Ratio [6]: 11
- inhibition [14]: Active

The next lines start with the values.

- Ratio [1]: > 3
- Ratio [2]: > 3
- Ratio [3]: > 3
SMILES: CC(C)(C)n1nnc([C@H](CCCNC(=N)CCl)NC(=O)c2cccc(C(=O)O)c2)n1

- Ratio [8]: > 5
- Ratio [9]: > 5
- Ratio [10]: > 5
SMILES: CCN1Cc2ccc(C(=O)N[C@@H](CCCNC(=N)CF)c3nc4c(OC)cccc4n3C)cc2C1=O

- inhibition [14]: Active
SMILES: N=C(CCl)NCCC[C@H](NC(=O)c1ccccc1)C(N)=O
